Results published in PMC11827156 (Malaria Journal, 2025).
“Also recorded” adds a separate entry of the source. Like-named read-outs stand apart in the source and are kept apart here.

How the values were obtained:
P. falciparum 3D7 [1] = format: cell-based, Plasmodium falciparum
[2] = biological target: P. falciparum PfSR25− (serpentine receptor 25 knockout strain); test: Comparative IC50 screening, 3D7 versus serpentine receptor 25 knockout strain; format: cell-based, Plasmodium falciparum; settings: 72 h, 0.0019–2 µM, Student's t test
Summary of the method: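 Asynchronous 3D7 and PfSR25− cultures (37 °C, 90% N2/5% O2/5% CO2) at 0.3% parasitaemia and 2% haematocrit were exposed for 72 h to eleven final concentrations. Controls were 0.13% DMSO and chloroquine 0.2441–250 nM. Cells were stained with SYBR Green-I (1:10,000) plus MitoTracker Deep Red (50 nM) for 20 min at 37 °C and read by flow cytometry. Survival was taken relative to DMSO, in triplicate over three experiments. IC50 ± SEM came from dose–response curves.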

P. falciparum 3D7 [3] = format: cell-based, Plasmodium falciparum; settings: 48 h; for effect on parasitaemia compared with the control: 2.5 nM compound alone
P. falciparum 3D7 [4] = test: Competition of TCAMS compounds; format: cell-based, Plasmodium falciparum; settings: for effect on the increase in parasitaemia promoted by melatonin: 2.5 nM compound with 100 nM melatonin; for effect on the increase in parasitaemia promoted by melatonin / effect on the increase in parasitaemia promoted by serotonin: 48 h; for effect on the increase in parasitaemia promoted by serotonin: 2.5 nM compound with 250 nM serotonin; for classification on the serotonin/melatonin pathway in the parasite: from effects in presence and absence of serotonin or melatonin
Summary of the method: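 Asynchronous P. falciparum 3D7 cultures (1% parasitaemia, 2% haematocrit) were given 2.5 nM test compound with or without 250 nM serotonin or 100 nM melatonin. Incubation was 48 h at 37 °C under mixed gas, with a DMSO solvent control. Cells were stained with SYBR Green-I (1:10,000) and MitoTracker Deep Red (50 nM) for 20 min at 37 °C, then parasitaemia was read by flow cytometry. Survival is relative to solvent; triplicate, 3 independent experiments.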

P. falciparum Dd2 = settings: 2 µM; cited from earlier work
HEK293 cells = test: Cytotoxicity of the compounds in HEK293 cells; format: cell-based, human; settings: MTT, 72 h, 0.0019–2 µM
Summary of the method: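 HEK293 cells (passages 7–12, grown in DMEM with 10% FBS and penicillin/streptomycin at 37 °C, 5% CO₂) were trypsinized and seeded at 10^4 cells/well. They were exposed to test compound or DMSO vehicle for 72 h. MTT (5 mg/mL reagent) was then added for 3 h, and the formazan was dissolved in DMSO. Absorbance was read at 570 nm and dose–response curves were fitted. Each condition was run in triplicate in 3 independent experiments.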

[5] = tested on: Plasmodium falciparum 3D7; test: Drug effects on erythrocytic cycle phases in synchronized cultures; format: cell-based
Summary of the method: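 Sorbitol-synchronized P. falciparum 3D7 at 1% parasitaemia and 2% haematocrit received test compound (150 nM), chloroquine (150 nM) or 0.1% DMSO at 0, 12 or 24 h post-synchronization. Samples were taken at 12, 24, 36 and 48 h and stained for 30 min in HEPES-buffered Hank's with 1 µM Hoechst and […] thiazole orange. Flow cytometry gated rings, trophozoites and schizonts on DNA/RNA signal. Data are mean ± SD from one triplicate experiment.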

[6] = read-out: IC50 (nM) 3D7, Table 1, asynchronous culture, 72 h, 0.0019–2 µM, ± standard error of the mean
[7] = Plasmodium falciparum, 3D7, 72 h, read-out: IC50 (nM) 3D7, Table 1, asynchronous culture, 72 h, 0.0019–2 µM, ± standard error of the mean

Row | Compound | IC50 (P. falciparum 3D7 [1]; [6]) [nM] | effect on parasitaemia compared with the control (P. falciparum 3D7 [3]) | effect on the increase in parasitaemia promoted by melatonin (P. falciparum 3D7 [4]) | effect on the increase in parasitaemia promoted by serotonin (P. falciparum 3D7 [4]) | inhibition of parasite development, strain Dd2 (P. falciparum Dd2) [%] | other results
1 | O=C(/C=C/c1ccc(Cl)c(Cl)c1)NC1CCC(CN2CCC(c3c[nH]c4ccc(O)cc34)CC2)CC1 (stereo not drawn) [TCMDC-139494, Oc1ccc2[nH]cc(C3CCN(CC4CCC(CC4)NC(= O)\C = C\c4ccc(Cl)c(Cl)c4)CC3)c2c1] | 122 ± 21.1 |  |  |  |  | difference of IC50 between 3D7 and PfSR25− [2]: none of the compounds tested were significantly different between the two strains
2 | O=C(/C=C/c1ccc(Cl)c(Cl)c1)N1CCC(CN2CCC(c3c[nH]c4cc(C(F)(F)F)ccc34)CC2)CC1 [TCMDC-139860, FC(F)(F)c1ccc2c(c[nH]c2c1)C1CCN(CC2CCN(CC2)C(= O)\C = C\c2ccc(Cl)c(Cl)c2)CC1] | 65.1 ± 11.6 | induced a significant increase in parasitaemia | able to inhibit the increase in parasitaemia partially | partially inhibited the increase in parasitaemia promoted by serotonin | ≤ 50 | difference of IC50 between 3D7 and PfSR25− [2]: none of the compounds tested were significantly different between the two strains
3 | COc1cc2nccc(Nc3ccc(Oc4ccccc4)cc3)c2cc1OC.Cl [TCMDC-131917, Cl.COc1cc2nccc(Nc3ccc(Oc4ccccc4)cc3)c2cc1OC] |  |  |  |  |  | IC50 (P. falciparum 3D7 [1]; [7]): 120 ± 19.4 nM; difference of IC50 between 3D7 and PfSR25− [2]: none of the compounds tested were significantly different between the two strains
4 | Cn1cnc(CCNC(=O)c2cccc(-c3cccc(-c4nc5cc(C(F)(F)F)ccc5[nH]4)c3)c2)c1 [TCMDC-132496, Cn1cnc(CCNC(= O)c2cccc(c2)-c2cccc(c2)-c2nc3cc(ccc3[nH]2)C(F)(F)F)c1] | 1970 ± 116 |  |  |  | ≤ 50 | 
5 | O=C(/C=C/c1c(Cl)cccc1Cl)NC1CCC(CN2CCC(c3c[nH]c4ccccc34)CC2)CC1 (stereo not drawn) [TCMDC-139856, Clc1cccc(Cl)c1\C = C\C(= O)NC1CCC(CN2CCC(CC2)c2c[nH]c3ccccc23)CC1] | 274 ± 31.9 |  |  |  | ≤ 50 | 
6 | CN1CCN(CCCCCNc2c3ccccc3nc3ccccc23)CC1.Cl [TCMDC-137541, Cl.CN1CCN(CCCCCNc2c3ccccc3nc3ccccc23)CC1] |  |  |  |  | ≤ 50 | IC50 (P. falciparum 3D7 [1]; [7]): 165 ± 74.7 nM
7 | CC[C@H](NC(=O)c1c(CN2CCC(N3CCCCC3)CC2)c(-c2ccccc2)nc2cc(O)ccc12)c1ccccc1 [TCMDC-140381, CC[C@H](NC(= O)c1c(CN2CCC(CC2)N2CCCCC2)c(nc2cc(O)ccc12)-c1ccccc1)c1ccccc1] |  |  |  |  | ≤ 50 | reduction of P. falciparum parasitaemia by 50% (P. falciparum 3D7 [1]; at the concentrations tested (0.0019–2 µM), 72 h): could not reduce P. falciparum parasitaemia by 50%
8 | CCOc1cc(CC)ccc1C1CCN(CCCCNC(=O)c2ccc(NC(=O)c3ccc(Cl)cc3)cc2)CC1.Cl [TCMDC-138317, Cl.CCOc1cc(CC)ccc1C1CCN(CCCCNC(= O)c2ccc(NC(= O)c3ccc(Cl)cc3)cc2)CC1] | 80.8 ± 25.9 |  |  |  |  | IC50 (P. falciparum 3D7 [1]; read-out: IC50 nM 3D7, Table 2): 80.8 nM; cytotoxic activity in HEK293 cells (HEK293 cells): exhibited cytotoxic activity in HEK293 cells; also recorded: toxic to mammalian HEK293 cells; CC50 (HEK293 cells; read-out: CC50 nM HEK293): 16.6 nM
9 | Cc1ccc(NC(=O)Nc2ccc(Cl)c(C(F)(F)F)c2)cc1-c1ccc(C(=O)NCCN2CCOCC2)cc1 [TCMDC-133589, Cc1ccc(NC(= O)Nc2ccc(Cl)c(c2)C(F)(F)F)cc1-c1ccc(cc1)C(= O)NCCN1CCOCC1] | 1360 ± 198 |  |  |  | ≤ 50 | 
10 | O=C1Nc2cccc3c2C1(CCCCN1CCC(c2cc4ccncc4[nH]2)CC1)CCC3 (stereo not drawn) [TCMDC-141151, O = C1Nc2cccc3CCCC1(CCCCN1CCC(CC1)c1cc4ccncc4[nH]1)c23] | 459 ± 33.8 |  |  |  | ≤ 50 | 
11 | O=C(/C=C/c1ccc(Cl)c(Cl)c1)N1CCC(CN2CCC(c3c[nH]c4ccc(O)cc34)CC2)CC1 [TCMDC-139786, Oc1ccc2[nH]cc(C3CCN(CC4CCN(CC4)C(= O)\C = C\c4ccc(Cl)c(Cl)c4)CC3)c2c1] | 138 ± 23.9 | induced a significant increase in parasitaemia | could inhibit the increase in parasitaemia promoted by melatonin thoroughly | partially inhibited the increase in parasitaemia promoted by serotonin |  | classification on the serotonin/melatonin pathway in the parasite (P. falciparum 3D7 [4]): potential partial agonists of this pathway in the parasite
12 | COc1cccc(CCNc2nc(NCc3ccccc3)c3cc(OC)c(OC)cc3n2)c1 [TCMDC-135267, COc1cccc(CCNc2nc(NCc3ccccc3)c3cc(OC)c(OC)cc3n2)c1] |  | did not significantly affect parasitaemia compared with the control | able to inhibit the increase in parasitaemia partially; also recorded: effective in preventing the proliferative effects of melatonin | able to inhibit the increase in parasitaemia; also recorded: the most effective at inhibiting the proliferative effects of serotonin |  | IC50 (P. falciparum 3D7 [1]; [7]): 389 ± 120 nM; classification on the serotonin/melatonin pathway in the parasite (P. falciparum 3D7 [4]): potential full antagonists of the pathway; ring phase parasites at the 36 h time point ([5]; 150 nM added 12 h after synchronization, % parasitaemia, n = 3): 0.44 ± 0.14%; parasitaemia at the 36 h time point ([5]; 150 nM added 12 h after synchronization, n = 3): 1.18 ± 0.42%; parasites developed into schizonts at the 24 h time point ([5]; added at 0 h, control 18%): less than 0.5%; effect on erythrocytic cycle progression ([5]; synchronized cultures, added at 0, 12 or 24 h): prevents the progression from trophozoite to mature schizonts, but does not affect the ability of mature schizonts to egress and invade RBCs
13 | COc1cc2nc(NCCc3ccccc3)nc(NCCCc3ccccc3)c2cc1OC [TCMDC-135301, COc1cc2nc(NCCc3ccccc3)nc(NCCCc3ccccc3)c2cc1OC] |  | induced a significant increase in parasitaemia | able to inhibit the increase in parasitaemia partially | unable to prevent the effect of the neurotransmitter on P. falciparum parasitaemia |  | IC50 (P. falciparum 3D7 [1]; [7]): 434 ± 81.2 nM; increase in parasitaemia (P. falciparum 3D7 [3]; 2.5 nM): 9.69%
14 | CS(=O)(=O)Nc1ccc2[nH]cc(C3CCN(CC4CCN(C(=O)/C=C/c5ccc(Cl)c(Cl)c5)CC4)CC3)c2c1 [TCMDC-139813, CS(= O)(= O)Nc1ccc2[nH]cc(C3CCN(CC4CCN(CC4)C(= O)\C = C\c4ccc(Cl)c(Cl)c4)CC3)c2c1] | 116 ± 49.1 | did not significantly affect parasitaemia compared with the control | able to inhibit the increase in parasitaemia partially | partially inhibited the increase in parasitaemia promoted by serotonin |  | 
15 | Cc1[nH]c2c(C)cccc2c1C1CCN(CCC2CCN(C(=O)/C=C/c3ccc(Cl)c(Cl)c3)CC2)CC1 [TCMDC-139803, Cc1[nH]c2c(C)cccc2c1C1CCN(CCC2CCN(CC2)C(= O)\C = C\c2ccc(Cl)c(Cl)c2)CC1] | 91.9 ± 18.1 | induced a significant increase in parasitaemia | able to inhibit the increase in parasitaemia partially | partially inhibited the increase in parasitaemia promoted by serotonin |  | difference of IC50 between 3D7 and PfSR25− [2]: none of the compounds tested were significantly different between the two strains
